# From ChEMBL document CHEMBL2424587, “Antiproliferative activity of abietane diterpenoids against human tumor cells” (J Nat Prod, 2013)
# Active and inactive are the calls of the source. The rule behind the calls is not given here.
# Test system: HL-60
# Assay: Induction of apoptosis in human HL60 cells using DEVD-pNA as substrate assessed as caspase-3/7 activation at 3 uM after 24 hrs relative to control
# Format: functional
# Conditions: not given
# In short: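 HL-60 cells treated with 3 μM diterpene for 24 h. Lysates were assayed for cleavage of chromogenic tetrapeptide substrates DEVD-pNA (caspase-3/7), IETD-pNA (caspase-8) and LEHD-pNA (caspase-9). Activity is expressed as n-fold over untreated control. Mean ± SE of three independent experiments, each in triplicate.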
row,Compound,fold change (FC)
1,CC(=O)O[C@H]1C2=C(C(=O)C(OC(=O)c3ccccc3)=C(C(C)C)C2=O)[C@@]2(C)CCCC(C)(C)[C@@H]2[C@@H]1OC(=O)c1ccccc1,2

# Test system: HL-60
# Assay: Induction of apoptosis in human HL60 cells after 24 hrs by flow cytometry in presence of caspase-9 inhibitor Z-LEHD-FMK
# Format: functional, cell-based
# Conditions: not given
# In short: (§1)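 HL-60 cells pretreated 1 h with caspase inhibitor, then given diterpene for 24 h; hypodiploid cells counted by flow cytometry; mean ± SE of three independent experiments in triplicate.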
row,Compound,Activity
1,CC(=O)O[C@H]1C2=C(C(=O)C(OC(=O)c3ccccc3)=C(C(C)C)C2=O)[C@@]2(C)CCCC(C)(C)[C@@H]2[C@@H]1OC(=O)c1ccccc1,Active

# Test system: HL-60
# Assay: Induction of apoptosis in human HL60 cells assessed as nuclear chromatin fragmentation after 6 hrs by Hoechst 33258 staining-based fluorescence microscopy
# Format: functional, cell-based
# Conditions: not given
row,Compound,Activity
1,CC(=O)O[C@H]1C2=C(C(=O)C(OC(=O)c3ccccc3)=C(C(C)C)C2=O)[C@@]2(C)CCCC(C)(C)[C@@H]2[C@@H]1OC(=O)c1ccccc1,Active

# Test system: HL-60
# Assay: Induction of apoptosis in human HL60 cells at 3 uM after 24 hrs by flow cytometry in presence of Z-VAD-FMK
# Format: functional, cell-based
# Conditions: not given
# In short: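 HL-60 cells pretreated with pancaspase inhibitor Z-VAD-FMK (100 μM), then given diterpene (3 μM) for 24 h. Hypodiploid (sub-G1) apoptotic cells were counted by flow cytometry. Mean ± SE of three independent experiments, each in triplicate.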
row,Compound,Activity
1,CC(=O)O[C@H]1C2=C(C(=O)C(OC(=O)c3ccccc3)=C(C(C)C)C2=O)[C@@]2(C)CCCC(C)(C)[C@@H]2[C@@H]1OC(=O)c1ccccc1,Active

# Test system: HL-60
# Assay: Cytotoxicity against human HL60 cells after 72 hrs by MTT assay
# Format: functional, cell-based
# Conditions: HL-60, 72 h
# In short: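 MTT assay: 1 × 10^4 exponentially growing cells per well incubated 72 h over a range of compound concentrations; MTT 0.5 mg/mL for 4 h at 37 °C, then 10% SDS in 0.05 M HCl overnight at room temperature in the dark; absorbance at 570 nm. Leukemia and SK-MEL-1 lines grown in RPMI 1640, MCF-7 in DMEM, both with 10% heat-inactivated FBS. IC50 given as mean ± SEM of 3–5 independent experiments, each in triplicate.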
row,Compound,IC50 [µM]
1,CC(=O)O[C@H]1C2=C(C(=O)C(OC(=O)c3ccccc3)=C(C(C)C)C2=O)[C@@]2(C)CCCC(C)(C)[C@@H]2[C@@H]1OC(=O)c1ccccc1,3.6

# Test system: HL-60
# Assay: Induction of apoptosis in human HL60 cells assessed as procaspase-3 cleavage at 3 uM after 24 hrs by immunoblotting analysis
# Format: functional, cell-based
# Conditions: not given
# In short: (§2)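 HL-60 cells treated 24 h with 3 μM; immunoblots of lysates probed with antibodies that recognize both pro-caspases and cleaved caspases, and for PARP.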
row,Compound,Activity
1,CC(=O)O[C@H]1C2=C(C(=O)C(OC(=O)c3ccccc3)=C(C(C)C)C2=O)[C@@]2(C)CCCC(C)(C)[C@@H]2[C@@H]1OC(=O)c1ccccc1,Active

# Test system: HL-60
# Assay: Induction of apoptosis in human HL60 cells assessed as reduction in mitochondrial membrane potential at 3 uM after 24 hrs by JC-1 staining-based flow cytometry in presence of bongkrekic acid
# Format: functional, cell-based
# Conditions: not given
# In short: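 HL-60 cells exposed to 3 μM diterpene for 24 h alongside permeability transition pore inhibitors cyclosporin A (25 μM, 24 h) or bongkrekic acid (25−50 μM, 24 h). Apoptosis was scored by flow cytometry. Mitochondrial membrane potential was read by JC-1 fluorescence on flow cytometry.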
row,Compound,Activity
1,CC(=O)O[C@H]1C2=C(C(=O)C(OC(=O)c3ccccc3)=C(C(C)C)C2=O)[C@@]2(C)CCCC(C)(C)[C@@H]2[C@@H]1OC(=O)c1ccccc1,Active

# Test system: HL-60
# Assay: Cytotoxicity against human HL60 cells overexpressing neomycin-resistant gene after 72 hrs by MTT assay
# Format: functional, cell-based
# Conditions: not given
row,Compound,Activity
1,CC(=O)O[C@H]1C2=C(C(=O)C(OC(=O)c3ccccc3)=C(C(C)C)C2=O)[C@@]2(C)CCCC(C)(C)[C@@H]2[C@@H]1OC(=O)c1ccccc1,Active

# Test system: HL-60
# Assay: Induction of apoptosis in human HL60 cells assessed as early apoptotic cells at 3 uM after 24 hrs by AnnexinV-FITC/propidium iodide staining-based flow cytometry (reference value: 1.6%)
# Format: functional
# Conditions: not given
# In short: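 HL-60 cells given 3 μM for 24 h, stained with annexin V-FITC and propidium iodide, and analysed by flow cytometry; annexin+/PI− cells scored as early apoptotic and double-positive cells as late; three separate experiments.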
row,Compound,Activity [%]
1,CC(=O)O[C@H]1C2=C(C(=O)C(OC(=O)c3ccccc3)=C(C(C)C)C2=O)[C@@]2(C)CCCC(C)(C)[C@@H]2[C@@H]1OC(=O)c1ccccc1,20.7

# Test system: HL-60
# Assay: Induction of apoptosis in human HL60 cells assessed as PARP cleavage at 3 uM after 24 hrs by immunoblotting analysis
# Format: functional, cell-based
# Conditions: not given
# In short: as §2
row,Compound,Activity
1,CC(=O)O[C@H]1C2=C(C(=O)C(OC(=O)c3ccccc3)=C(C(C)C)C2=O)[C@@]2(C)CCCC(C)(C)[C@@H]2[C@@H]1OC(=O)c1ccccc1,Active

# Test system: HL-60
# Assay: Cell cycle arrest in human HL60 cells assessed as accumulation at Sub-G1 phase at 3 uM after 24 hrs by […]propidium iodide staining-based flow cytometry (reference value: 4%)
# Format: functional
# Conditions: not given
row,Compound,Activity [%]
1,CC(=O)O[C@H]1C2=C(C(=O)C(OC(=O)c3ccccc3)=C(C(C)C)C2=O)[C@@]2(C)CCCC(C)(C)[C@@H]2[C@@H]1OC(=O)c1ccccc1,40

# Test system: PBMC
# Assay: Cytotoxicity against human PBMC cells up to 3 uM after 24 hrs by MTT assay
# Format: cell-based
# Conditions: not given
# In short: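 PBMC from heparinized blood of healthy volunteers, isolated on Ficoll-Paque, cultured in parallel with HL-60 cells for 24 h at the stated concentrations; viability measured by MTT; Student's t-test versus untreated control.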
row,Compound,Activity
1,CC(=O)O[C@H]1C2=C(C(=O)C(OC(=O)c3ccccc3)=C(C(C)C)C2=O)[C@@]2(C)CCCC(C)(C)[C@@H]2[C@@H]1OC(=O)c1ccccc1,Non-toxic

# Test system: HL-60
# Assay: Induction of apoptosis in human HL60 cells assessed as hypodiploid cells at 3 uM after 24 hrs by flow cytometry (reference value: 4.4 +/- 0.8%)
# Format: functional
# Conditions: not given
row,Compound,Activity [%]
1,CC(=O)O[C@H]1C2=C(C(=O)C(OC(=O)c3ccccc3)=C(C(C)C)C2=O)[C@@]2(C)CCCC(C)(C)[C@@H]2[C@@H]1OC(=O)c1ccccc1,48

# Test system: HL-60
# Assay: Induction of apoptosis in human HL60 cells assessed as hypodiploid cells after 24 hrs by flow cytometry in presence of caspase-8 inhibitor Z-IETD-FMK
# Format: functional, cell-based
# Conditions: not given
# In short: as §1
row,Compound,Activity
1,CC(=O)O[C@H]1C2=C(C(=O)C(OC(=O)c3ccccc3)=C(C(C)C)C2=O)[C@@]2(C)CCCC(C)(C)[C@@H]2[C@@H]1OC(=O)c1ccccc1,inactive

# Test system: HL-60
# Assay: Induction of apoptosis in human HL60 cells assessed as procaspase-8 cleavage at 3 uM after 24 hrs by immunoblotting analysis
# Format: functional, cell-based
# Conditions: not given
# In short: as §2
row,Compound,Activity
1,CC(=O)O[C@H]1C2=C(C(=O)C(OC(=O)c3ccccc3)=C(C(C)C)C2=O)[C@@]2(C)CCCC(C)(C)[C@@H]2[C@@H]1OC(=O)c1ccccc1,Active
